Bioassay records: PubChem, several laboratories
Calb FLC – C. albicans growth modulation with fluconazole. C. albicans CaCi-2 (fluconazole-resistant clinical isolate) + fluconazole, Alamar Blue growth, 48 h. growth inhibition, % (test concentration not listed). actives 0.57% (n = 300,000);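 active = growth inhibition above about 58% in most replicates, limit read from the data, passing the limit was not always enough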;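 note: all wells also contain fluconazole at 8 µg/ml as a sub-toxic cotreatment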
SKKanGAS inh – inhibitors of SKKanGAS S. pyogenes growth in kanamycin (SK-promoter or general growth effect) | inhibition, % at 7.5 µM | actives 1.3% (n = 300,000) | BacTiter-Glo, 6 h;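 active = mean replicate score, as percent of positive control median, at least 50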;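 note: strain carries kanamycin resistance gene driven by streptokinase promoter and grows in 40 µg/ml kanamycin; loss of luminescence reflects streptokinase promoter inhibition or plain growth inhibition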
HGIII-sPLA2 inh – Blocks human group III sPLA2 activity; QFRET BODIPY PC-A2 liposome hydrolysis, fluorescence; AID 743126; inhibition, % at 12.2 µM; actives 0.56% (n = 370,000);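 active = inhibition above mean plus 3 SD of compounds lying within the high and low control bounds, cut at about 19% in these data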
ARFGAP1 inhibitor – inhibits rat ARF GTPase activating protein 1 | Q62848 | Arfgap1-stimulated ARF1 GTP hydrolysis, GDP FP detection | inhibition, % at 16.5 µM | actives 0.26% (n = 360,000);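 active = inhibition above a per-plate limit, mean inhibition of low control wells plus 3 SD, cut at about 25% in these data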
Target sequence (Q62848 1-136 limits assumed): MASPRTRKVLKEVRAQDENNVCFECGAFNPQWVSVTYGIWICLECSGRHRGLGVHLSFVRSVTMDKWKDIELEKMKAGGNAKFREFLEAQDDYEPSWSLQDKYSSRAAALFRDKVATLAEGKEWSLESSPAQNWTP
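system = rat Arfgap1 catalytic domain, aa 1-136 | technique = FP, GDP Alexa 633 tracer displaced from anti-GDP antibody, 620/688 nm | compound = one concentration, 16.5 µM, DMSO 1.26% | medium = HEPES-based buffer, pH 7.5 | timing = compound-enzyme preincubation 20 min, reaction 120 min, detection 60 min, 25 °C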
ASAP1 GAP inh – blocks human ASAP1-stimulated Arf1 GTP hydrolysis; AID 624377; GDP FP detection; inhibition, % at 16.5 µM; actives 0.19% (n = 360,000); Q9ULH1; in the data active = inhibition above about 25%
Target sequence (Q9ULH1 325-724 limits assumed): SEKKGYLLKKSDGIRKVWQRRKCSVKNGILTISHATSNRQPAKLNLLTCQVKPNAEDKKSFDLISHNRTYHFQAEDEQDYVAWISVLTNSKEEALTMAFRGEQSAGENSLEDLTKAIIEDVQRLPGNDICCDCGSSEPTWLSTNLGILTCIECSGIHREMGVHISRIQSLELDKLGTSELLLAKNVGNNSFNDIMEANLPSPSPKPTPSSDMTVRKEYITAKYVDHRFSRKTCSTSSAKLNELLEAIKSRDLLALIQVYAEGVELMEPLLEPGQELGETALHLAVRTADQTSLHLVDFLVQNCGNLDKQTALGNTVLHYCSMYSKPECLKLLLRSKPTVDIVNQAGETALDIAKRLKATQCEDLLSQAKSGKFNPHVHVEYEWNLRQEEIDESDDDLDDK
Each line names hits and unclear results; the compound was inactive in the other large screens. This is a sample that favours compounds with a hit; in the whole collection about 2.3% have one here.

CCC(NC(=O)OCc1ccccc1)P(=O)(Oc1ccccc1)Oc1ccccc1 (stereo unspecified)	none (no result: Calb FLC, SKKanGAS inh, ARFGAP1 inhibitor, ASAP1 GAP inh)
CS(=O)(=O)N1Cc2cc(Br)ccc2-n2nncc2C1	none (no result: Calb FLC, SKKanGAS inh)
C=CCn1c(O)c(C(C)=Nc2ccc(N(CC)CC)cc2)c(=O)[nH]c1=O	SKKanGAS inh 76
O=C(c1ccc(Cl)cc1)N1CCC2(CC1)OCCO2	none
CN1C(=O)[C@@]23C[C@]4(c5c[nH]c6ccccc56)c5ccccc5N(S(=O)(=O)c5ccccc5)[C@@H]4N2C(=O)[C@@H]1SS3	none (no result: Calb FLC, SKKanGAS inh, ARFGAP1 inhibitor, ASAP1 GAP inh)
S=P(c1ccccc1)(c1ccccc1)c1cnc2ccccn12	none (no result: Calb FLC, SKKanGAS inh, ARFGAP1 inhibitor, ASAP1 GAP inh)
CC[C@H](C(N)=O)N1CCCC1=O	none (no result: Calb FLC, SKKanGAS inh, ARFGAP1 inhibitor, ASAP1 GAP inh)
C[C@H]1CC[C@@]2(C)[C@@H](CC[C@@H]3[C@@H]2CC[C@]2(C)[C@@H](O)CC[C@@H]32)C1	SKKanGAS inh 87
COC(=O)C1(N(C)c2ccccc2)CCN(Cc2ccccc2)CC1	none (no result: Calb FLC, SKKanGAS inh, ARFGAP1 inhibitor, ASAP1 GAP inh)
COC12C(COC(N)=O)C3=C(C(=O)C(C)=C(N)C3=O)N1CC1C2N1C (stereo unspecified)	SKKanGAS inh 111
CCOc1ccc(-c2cc(C)[n+](CCO)c(-c3ccc(OCC)cc3)c2)cc1	Calb FLC 92
CC1(C)CN=C(Nc2nc3ccccc3s2)S1	SKKanGAS inh 61
CN(C)[C@@H]1C(=O)C(C(N)=O)=C(O)[C@@]2(O)C(=O)C3=C(O)c4c(O)cccc4[C@@](C)(O)[C@H]3[C@H](O)[C@@H]12	none
CC[n+]1c(/C=C/N(C)c2ccccc2)sc2ccc(Cl)cc21	Calb FLC 106
CCCCCn1c(=O)c(C(=O)Nc2ncccc2C)c(O)c2ccccc21	SKKanGAS inh 101
O=C1CC[C@@]2(O)[C@H]3Cc4ccc(O)c5c4[C@@]2(CCN3CC2CC2)C1O5 (stereo partly specified)	none (no result: Calb FLC, SKKanGAS inh)
CCCCCCC(=O)N/N=C/c1c(O)n(C2CC2)c(=S)[nH]c1=O	none
O=C(NCCN1CCC2(CC1)C(=O)NCN2c1ccccc1)c1cc(C(F)(F)F)ccc1C(F)(F)F	none (no result: Calb FLC, SKKanGAS inh)
CCCCn1c(O)c(C(CC)=Nc2ccc(OCC)cc2)c(=O)[nH]c1=O	SKKanGAS inh 55
Cc1ccc(N2Cc3ccccc3-n3nncc3C2)cc1	none (no result: Calb FLC, SKKanGAS inh)
O=C(c1cc2c(s1)-c1ccccc1OC2)N1CCC2(CC1)OCCO2	Calb FLC 100
O=C(O)c1cc2ccccc2n1C1CCN(Cc2ccccc2)CC1	none (no result: Calb FLC, SKKanGAS inh, ARFGAP1 inhibitor, ASAP1 GAP inh)
CN1C2(C)c3ccccc3C1(c1ccccc1)c1ccccc12	none (no result: Calb FLC, SKKanGAS inh)
COc1ccccc1CC1C(=O)C2CCN1CC2 (stereo unspecified)	none
COP(=O)(C(=O)Nc1ccccc1)C(CC(C)C)NC(=O)OCc1ccccc1 (stereo unspecified)	none (no result: Calb FLC, SKKanGAS inh, ARFGAP1 inhibitor, ASAP1 GAP inh)
COc1ccc(Cn2c(O)c(/C=N/NC(=O)c3ccccc3)c(=O)[nH]c2=O)cc1	Calb FLC 81
Cn1ncc(Cl)c1C(=O)N1CCC2(CC1)OCCO2	SKKanGAS inh 51
CC[C@H](C)[C@@H]1OC(=O)[C@H](C(C)C)N(C)C(=O)[C@H](C(C)C)NC(=O)[C@@H](C)[C@@H](CCCC#CBr)OC(=O)[C@H](C(C)C)N(C)C(=O)C2CCCN2C1=O (stereo partly specified)	none (no result: Calb FLC, SKKanGAS inh, ARFGAP1 inhibitor, ASAP1 GAP inh)
CCn1nc(/C=C/c2ccccc2)nc2c(=O)n(C)c(=O)nc1-2	Calb FLC 101
O=C(CN1C(=O)[C@@H](Cc2ccccc2)N=C(c2ccccc2)c2ccccc21)NC1CCCCC1	none (no result: Calb FLC, SKKanGAS inh, ARFGAP1 inhibitor, ASAP1 GAP inh)
CN(C)[C@@H]1C(=O)C(C(N)=O)=C(O)[C@@]2(O)C(=O)C3=C(O)c4c(O)ccc(Cl)c4[C@@](C)(O)[C@H]3C[C@@H]12	SKKanGAS inh 109
O=C(C[N+]12CCC(CC1)C(C(O)(c1ccccc1)c1ccccc1)C2)c1ccc(Br)cc1 (stereo unspecified)	Calb FLC 95
CCOC(=O)c1c(NC(=O)c2c(N)n(CCCOC)c3nc4ccccc4nc23)sc2c1CCCC2	SKKanGAS inh 56
O=C1C2CCN(CC2)C1Cc1ccc(OCc2ccccc2)cc1 (stereo unspecified)	Calb FLC 109
C[C@]12CCC3[C@@H](CC[C@H]4C[C@@H](O)CC[C@]34C)C1CCC2=O (stereo partly specified)	Calb FLC 80
CN1c2ccc(Br)cc2[C@H]2NCC[C@H]2[C@H]1CO	none (no result: Calb FLC, SKKanGAS inh, ARFGAP1 inhibitor, ASAP1 GAP inh)
C[C@]12CC[C@@H](O)C[C@H]1CC[C@@H]1[C@@H]2CC[C@]2(C)C(=O)CC[C@@H]12	none
CCCCCCC(=O)N/N=C/c1c(O)n(C(C)CC)c(=S)[nH]c1=O (stereo unspecified)	SKKanGAS inh 90
Cc1cc(C(C#N)c2ccc(Cl)cc2)c(Cl)cc1NC(=O)c1cc(I)cc(I)c1O (stereo unspecified)	SKKanGAS inh 105
Cc1ccc(/C=C2/Sc3ccc(C(=O)N4CCC5(CC4)OCCO5)cc3NC2=O)cc1	SKKanGAS inh 53
COC(=O)c1nc(-c2ccc3c(n2)C(=O)C(N)=C(OC)C3=O)c(N)c(-c2ccc(OC)c(OC)c2O)c1C	ASAP1 GAP inh 31
Oc1ccc(/C=N/NP(=S)(c2ccccc2)c2ccccc2)c(O)c1O	Calb FLC 104
Brc1csc(N2CCNCC2)n1	none (no result: Calb FLC, SKKanGAS inh, ARFGAP1 inhibitor, ASAP1 GAP inh)
CN(C)[C@@H]1C(=O)C(C(N)=O)=C(O)[C@@]2(O)C(=O)C3=C(O)c4c(O)cccc4[C@@](C)(O)C3C[C@@H]12 (stereo partly specified)	SKKanGAS inh 109
CCc1ccccc1NC(=O)CSc1nnc([C@@H](N)Cc2c[nH]c3ccccc23)o1	none
CCCCn1c(=O)c(C(=O)Nc2ccccc2C)c(O)c2ccccc21	none (no result: HGIII-sPLA2 inh, ARFGAP1 inhibitor, ASAP1 GAP inh)
Cc1ccc(-c2cc(-c3ccccc3)cc(-c3ccccc3)[n+]2-c2ccccc2C(=O)O)cc1	Calb FLC 96
COc1cc(OC)c([C@H]2C=C(C)[C@H]3C[C@@H]2C3(C)C)c(OC)c1	SKKanGAS inh 97
Cc1ccc(NC(=O)CSc2nnc([C@@H](N)Cc3c[nH]c4ccccc34)o2)c(C)c1	Calb FLC 109
CC(C)[C@H]1C(=O)O[C@H](C(C)C)C(=O)N(C)[C@@H](C(C)C)C(=O)O[C@H](C(C)C)C(=O)N(C)[C@@H](C(C)C)C(=O)O[C@H](C(C)C)C(=O)N1C	Calb FLC 88 (no result: HGIII-sPLA2 inh, ARFGAP1 inhibitor, ASAP1 GAP inh)
Cc1cc(-c2ccccc2)cc(-c2ccccc2)[n+]1CCc1ccccc1	Calb FLC 97
CN1OC[C@@H]2CN3C4(C[C@@H]21)c1ccccc1C3(c1ccccc1)c1ccccc14	none (no result: Calb FLC, SKKanGAS inh)
CC1(C)CN=C(NCc2ccccc2)S1	none
C=CCn1c(O)c(C(CC)=Nc2ccc(N(CC)CC)cc2)c(=O)[nH]c1=O	SKKanGAS inh 101
Clc1ccc(COC(Cn2ccnc2)c2ccc(Cl)cc2Cl)c(Cl)c1 (stereo unspecified)	SKKanGAS inh 108 (no result: Calb FLC)
C=CCn1c(O)c(C(CC)=Nc2ccc(NC(C)=O)cc2)c(=O)[nH]c1=O	none
Cc1cccc2nc(-c3ccccc3)c(-c3ccc(CN4CCC(n5c(=O)[nH]c6cc(Cl)ccc65)CC4)cc3)nc12	none (no result: Calb FLC, SKKanGAS inh)
